Test results from ChEMBL document CHEMBL1681666, “Synthesis and in vitro screening of novel N-benzyl aplysinopsin analogs as potential anticancer agents” (2011).

How the values were obtained:
Assay type in all cases: functional
KM12 = assay: Anticancer activity against human KM12 cells; conditions: read-out: LC50 (the source's name)
In short: (§1)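 NCI 60-cell human tumour panel (leukemia, lung, colon, CNS, melanoma, ovarian, renal, prostate, breast). A first-stage single-dose screen at 10 µM was run. Compounds giving over 60% growth inhibition in at least eight lines went on to a five-dose response. Effect was plotted against log10 molar concentration per line. GI50 is the concentration giving 50% reduction in net protein increase versus control cells. LC50 is the concentration lethal to 50% of cells.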

MOLT-4 = assay: Anticancer activity against human MOLT4 cells; in short: as §1
A549 = assay: Anticancer activity against human A549 cells; in short: as §1
CCRF-CEM = assay: Anticancer activity against human CCRF-CEM cells; in short: as §1
HCT-15 = assay: Anticancer activity against human HCT15 cells; in short: as §1
HT-29 = assay: Anticancer activity against human HT-29 cells; in short: as §1
HL-60(TB) = assay: Anticancer activity against human HL-60(TB) cells; in short: as §1
UACC-62 = assay: Anticancer activity against human UACC62 cells
In short: (§2)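 NCI 60-cell-line panel. A single-dose (10 µM) prescreen was run first. Compounds giving over 60% growth inhibition in at least eight lines then went to five-dose response studies. Dose-response curves of effect versus log10 concentration. GI50 is the molar concentration giving a 50% reduction in net protein increase versus control cells. LC50 is the concentration lethal to 50% of cells.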

Malme-3M = assay: Anticancer activity against human MALME-3M cells; in short: as §1
EKVX = assay: Anticancer activity against human EKVX cells; in short: as §1
SN12C = assay: Anticancer activity against human SN12C cells; in short: as §1
[1] = Anticancer activity against human NCI/ADR cells; conditions: NCI/ADR-RES; in short: as §1
SK-MEL-28 = assay: Anticancer activity against human SK-MEL-28 cells; in short: as §1
U-251 = assay: Anticancer activity against human U251 cells; in short: as §2
K562 = assay: Anticancer activity against human K562 cells; in short: as §1
UO-31 = assay: Anticancer activity against human UO31 cells; in short: as §2
IGROV-1 = assay: Anticancer activity against human IGROV1 cells; in short: as §1
OVCAR-4 = assay: Anticancer activity against human OVCAR4 cells; in short: as §1
HOP-62 = assay: Anticancer activity against human HOP62 cells; in short: as §1
RXF 393 = assay: Anticancer activity against human RXF393 cells; in short: as §1
SF-268 = assay: Anticancer activity against human SF268 cells; in short: as §1
CAKI-1 = assay: Anticancer activity against human Caki1 cells; in short: as §1
MCF7 = assay: Anticancer activity against human MCF7 cells; in short: as §1
OVCAR-3 = assay: Anticancer activity against human OVCAR3 cells; in short: as §1
NCI-H322M = assay: Anticancer activity against human NCI-H322M cells; in short: as §1
OVCAR-8 = assay: Anticancer activity against human OVCAR8 cells; in short: as §1
HCT-116 = assay: Anticancer activity against human HCT116 cells; in short: as §1
SK-MEL-5 = assay: Anticancer activity against human SK-MEL-5 cells; in short: as §1
DU-145 = assay: Anticancer activity against human DU145 cells; in short: as §1
MDA-MB-231 = assay: Anticancer activity against human MDA-MB-231 cells; in short: as §1
[2] = read-out: LC50 (the source's name)

N=C1NC(=O)/C(=C/c2cn(Cc3ccc(F)cc3)c3ccc(Cl)cc23)S1
CC50 (KM12): > 100 µM
GI50 (MOLT-4): > 100 µM
CC50 (MOLT-4; [2]): > 100 µM
GI50 (A549): 0.77 µM
CC50 (A549; [2]): > 100 µM
GI50 (CCRF-CEM): > 100 µM
CC50 (CCRF-CEM; [2]): > 100 µM
GI50 (HCT-15): > 100 µM
CC50 (HCT-15; [2]): > 100 µM
GI50 (HT-29): 20.8 µM
CC50 (HT-29; [2]): > 100 µM
GI50 (HL-60(TB)): > 100 µM
CC50 (HL-60(TB); [2]): > 100 µM
GI50 (UACC-62): > 100 µM
CC50 (UACC-62; [2]): > 100 µM
GI50 (Malme-3M): 23.5 µM
CC50 (Malme-3M; [2]): > 100 µM
GI50 (EKVX): > 100 µM
CC50 (EKVX; [2]): > 100 µM
GI50 (SN12C): > 100 µM
CC50 (SN12C; [2]): > 100 µM
GI50 [1]: > 100 µM
CC50 [1, 2]: > 100 µM
GI50 (SK-MEL-28): > 100 µM
CC50 (SK-MEL-28; [2]): > 100 µM
GI50 (U-251): 2.94 µM
CC50 (U-251; [2]): > 100 µM
GI50 (K562): 77.6 µM
CC50 (K562; [2]): > 100 µM
GI50 (UO-31): > 100 µM
CC50 (UO-31; [2]): > 100 µM
GI50 (IGROV-1): 3.02 µM
CC50 (IGROV-1; [2]): > 100 µM
GI50 (OVCAR-4): 2.49 µM
CC50 (OVCAR-4; [2]): > 100 µM
GI50 (HOP-62): > 100 µM
CC50 (HOP-62; [2]): > 100 µM
GI50 (RXF 393): 1.62 µM
CC50 (RXF 393; [2]): > 100 µM
GI50 (SF-268): 32 µM
CC50 (SF-268; [2]): > 100 µM
GI50 (CAKI-1): > 100 µM
CC50 (CAKI-1; [2]): > 100 µM
GI50 (MCF7): > 100 µM
CC50 (MCF7; [2]): > 100 µM
GI50 (OVCAR-3): > 100 µM
CC50 (OVCAR-3; [2]): 30.1 µM
GI50 (NCI-H322M): 71 µM
CC50 (NCI-H322M; [2]): > 100 µM
GI50 (OVCAR-8): 0.019 µM
CC50 (OVCAR-8; [2]): > 100 µM
GI50 (HCT-116): 5.41 µM
CC50 (HCT-116; [2]): > 100 µM
GI50 (SK-MEL-5): > 100 µM
CC50 (SK-MEL-5; [2]): > 100 µM
GI50 (DU-145): 5.24 µM
CC50 (DU-145; [2]): > 100 µM
GI50 (MDA-MB-231): 6.45 µM
CC50 (MDA-MB-231; [2]): > 100 µM
